Laboratory results published in PubChem BioAssay AID624380 (The Scripps Research Institute Molecular Screening Center, 2012).
The whole screen tested about 2,300 compounds, of which about 120 (5.2%) were called active. The list is a sample of the results. A number with no mark means an inactive call.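 Rule for the calls: active = mean activation above the mean of DMSO-only wells plus 3 SD (cut at about 0.5% in these data); inactive = the rest.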

biological target: Mu-type opioid receptor (Homo sapiens) (UniProt P35372); test: mu opioid receptor activation, arrestin complementation – cell-based, luminescence, single concentration, counter-screen for mouse HTR2A agonist project, confirmation (AID 624380); conditions: U2OS OPRM1 beta-arrestin PathHunter, at 9.3 µM, stronger effect = higher value, DMSO 0%, DAMGO 9.3 µM 100%
Sequence (P35372 whole entry, looked up, the tested form may be a part): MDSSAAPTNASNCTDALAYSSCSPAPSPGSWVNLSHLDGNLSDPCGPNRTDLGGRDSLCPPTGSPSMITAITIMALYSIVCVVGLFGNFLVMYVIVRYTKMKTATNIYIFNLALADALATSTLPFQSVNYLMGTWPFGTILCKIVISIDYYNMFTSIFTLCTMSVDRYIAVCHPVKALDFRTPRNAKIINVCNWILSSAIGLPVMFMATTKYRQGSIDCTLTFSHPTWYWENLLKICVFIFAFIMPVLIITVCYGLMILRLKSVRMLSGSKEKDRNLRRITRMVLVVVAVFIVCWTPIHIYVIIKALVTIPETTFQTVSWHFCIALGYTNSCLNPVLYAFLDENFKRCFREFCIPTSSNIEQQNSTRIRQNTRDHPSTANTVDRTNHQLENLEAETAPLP
In short: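 system = U2OS cells, OPRM1–beta-arrestin fragment complementation | also added = DAMGO reference agonist, 9.3 µM | schedule = 3 h compound treatment, 37 °C, 1 h room-temperature reagent step | measured by = chemiluminescence from reconstituted beta-galactosidase after detection reagent addition | read-out = percent activation scaled between DMSO-only and DAMGO-treated well medians | repeats = three replicate wells per compound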

First: Cn1c2c(c(=O)n(C)c1=O)C(c1ccc(O)cc1)Nc1ccccc1O2 (stereo unspecified)
Second: Cc1ccc(S(=O)(=O)N2CCN(c3ncnc4ccccc34)CC2)cc1
The activation of the first is lower: -0.51% for the first, 0.43% for the second.

First: O=C(O)C1C2C=CC(O2)C1C(=O)NCCc1cccc(Cl)c1 (stereo unspecified)
Second: O=C1CC(c2cccc(Cl)c2)CC(O)=C1C=Nc1ccccc1 (stereo unspecified)
The activation of the first is lower: -0.74% for the first, -0.61% for the second.

First: COc1ccc(/C(=N\O)c2nccc3cc(OC)c(OC)cc23)cc1OC
Second: COc1ccc(-c2nc3cc([N+](=O)[O-])ccc3o2)cc1OC
The activation of the first is lower: -0.42% for the first, 0.11% for the second.

Compared with `CC(=O)N1c2ccc(S(=O)(=O)N3CCC(C(=O)NC4CCCCC4C)CC3)cc2CC1C` (stereo unspecified), `O=C(Nc1ccc2c(c1)[C@@H]1C[C@@H](CC(=O)N3CCCCC3)O[C@@H](CO)[C@@H]1O2)NC1CCCCC1` is higher in activation: -0.74% for the first, -0.54% for the second.

Compared with `COC(=O)CC(=O)N1CCN(c2ccc(Cl)c(Cl)c2)CC1`, `COC(=O)Cn1nc(-c2ccccc2)c2cc(Cl)ccc21` is higher in activation: -0.63% for the first, -0.43% for the second.

First: CN(C)[C@@H]1C(=O)C(C(N)=O)=C(O)[C@@]2(O)C(=O)C3=C(O)c4c(O)ccc(Cl)c4[C@@H](O)[C@H]3C[C@@H]12
Second: COc1ccc2[nH]cc(CCN3C(=O)c4ccc(C(=O)O)cc4C3=O)c2c1
The activation of the first is lower: -0.63% for the first, -0.57% for the second.

Going from `O=C(c1ccco1)N1CCN(CCOc2ccccc2)CC1` to `Nc1c(N(Cc2ccco2)C(=O)c2cccc(F)c2)c(=O)[nH]c(=O)n1Cc1ccccc1`, the activation rises from -0.48% to -0.45%.

First: Cc1ccc2c(c1)NCC(C(=O)NC1CCC(C)CC1)O2 (stereo unspecified)
Second: C/C(=N\NC(=S)NC1CCCCC1)c1ccc(C)o1
The activation of the first is higher: -0.52% for the first, -0.73% for the second.

Compared with `COc1ccc(C(C)=O)cc1COC(=O)Cn1cnc2ccccc2c1=O`, `Cc1ccc(NC(=O)CSc2nnc(COc3ccccc3C)o2)cc1` is lower in activation: 0.31% for the first, -0.2% for the second.

Compared with `Cc1oc2cc(Br)c(O)c(Br)c2c1C(=O)c1ccccc1`, `COCCN(Cc1cc2cc3c(cc2nc1Cl)OCO3)C(=O)c1cccc(C)c1` is higher in activation: -0.51% for the first, -0.33% for the second.

Compared with `CCCCn1c(N)c(N(CC(C)C)C(=O)CSc2ccc([N+](=O)[O-])cc2)c(=O)[nH]c1=O`, `CCCCC(CC)CNC(=O)CCCCn1c(=O)[nH]c2ccsc2c1=O` (stereo unspecified) is lower in activation: -0.28% for the first, -0.47% for the second.

Compared with `Cc1ccc(C(=O)N/C(=C/c2cccs2)C(=O)N2CCCCC2)cc1`, `CC(=O)c1ccc(OCC(=O)N(C)C2CCS(=O)(=O)C2)cc1` (stereo unspecified) is lower in activation: -0.51% for the first, -0.71% for the second.

First: Cc1cccc(CN2CCN(C3CN(Cc4cn(Cc5cc(C)cc(C)c5)nn4)S(=O)(=O)C3)CC2)c1 (stereo unspecified)
Second: COc1cccc(NC(=O)CSc2nnc(-c3cccnc3)o2)c1
The activation of the first is lower: -0.64% for the first, -0.3% for the second.

Compared with `CCCC(=O)N=c1sc2cccc(F)c2n1C`, `COC(=O)c1ccc(CSc2nnc(NC(C)C)s2)cc1` is lower in activation: -0.39% for the first, -0.75% for the second.

First: CCCCNc1c(-c2cccc(Sc3ccc(OC)cc3)c2)nc2ccccn12
Second: COC(=O)[C@@]1(Cc2ccc(F)cc2)[C@H]2c3cc(C(=O)N(C)C)n(CCc4c[nH]c5ccc(OC)cc45)c3C[C@H]2CN1C(=O)c1ccccc1
The activation of the first is higher: -0.06% for the first, -0.5% for the second.

Compared with `N/C(=N\S(=O)(=O)c1cc(C(F)(F)F)cc(C(F)(F)F)c1)c1cccs1`, `CC1(Cc2cccc(C#N)c2)C(=O)Nc2ccc(-c3cccc(C(F)(F)F)c3)cc21` (stereo unspecified) is lower in activation: 0.39% for the first, -0.07% for the second.

Going from `NNc1cccc(C=Cc2ccccc2)cc1=O` to `CSc1ncnc2c1ncn2CCCNCc1cccs1`, the activation falls from 0.48% to -0.51%.

For `CNCC(O)c1ccc(O)c(O)c1` (stereo unspecified), the activation was -0.22%.

`Fc1ccc2[nH]c3c(N4CCSCC4)ncnc3c2c1` was tested, and the activation was 1.59% (active).
